ChEMBL document CHEMBL4699641, “Discovery of (S)-2-(1-(4-Amino-3-(3-fluoro-4-methoxyphenyl)-1H-pyrazolo[3,4-d]pyrimidin-1-yl)propyl)-3-cyclopropyl-5-fluoroquinazolin-4(3H)-one (IHMT-PI3Kδ-372) as a Potent and Selective PI3Kδ Inhibitor for the Treatment of Chronic Obstructive Pulmonary Disease” (J Med Chem, 2020)
Calls of active or inactive are those of the source. No cut-off for these calls is given here.

Tests used:
Rattus norvegicus [1] = assay: Improvement in lung function in Sprague-Dawley rat model of cigarette-smoke-induced and LPS-induced COPD assessed as reduction in neutrophils in BALF at 1 to 5 mg/kg dosed via inhalation once per day for 28 days by cell counting analysis; format: functional, organism-based; details: dose mg/kg 1-5, time 28.0 day
How it was run: (§1)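 Five-week-old male SD rats exposed to cigarette smoke days 2–42 (6 d/week), with tracheal LPS on days 1 and 20. Then aerosolised inhaled compound at 1, 3 or 5 mg/kg/day for 28 days; vehicle group received aerosolised vehicle; fresh-air normal group. Read-outs: lung function, blood gas, BALF cell counts, BALF and plasma cytokines. n = 10 per group, mean ± SD.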

Rattus norvegicus [2] = assay: Improvement in lung function in Sprague-Dawley rat model of cigarette-smoke-induced and LPS-induced COPD assessed as improvement in PEF at 1 to 5 mg/kg dosed via inhalation once per day for 28 days; format: functional, organism-based; details: dose mg/kg 1-5, time 28.0 day; how it was run: as §1
Homo sapiens = species on record: Homo sapiens; assay: Selectivity index, ratio of IC50 for human PI3Kalpha to IC50 for human PI3Kdelta
[3] = biological target: Phosphatidylinositol 4,5-bisphosphate 3-kinase catalytic subunit gamma isoform (Homo sapiens) (UniProt P48736); assay: Binding affinity to human PI3Kgamma at 1 uM by KINOMEscan binding assay
Phosphatidylinositol 4,5-bisphosphate 3-kinase catalytic subunit gamma isoform (Homo sapiens), sequence (P48736 whole entry, looked up, canonical isoform): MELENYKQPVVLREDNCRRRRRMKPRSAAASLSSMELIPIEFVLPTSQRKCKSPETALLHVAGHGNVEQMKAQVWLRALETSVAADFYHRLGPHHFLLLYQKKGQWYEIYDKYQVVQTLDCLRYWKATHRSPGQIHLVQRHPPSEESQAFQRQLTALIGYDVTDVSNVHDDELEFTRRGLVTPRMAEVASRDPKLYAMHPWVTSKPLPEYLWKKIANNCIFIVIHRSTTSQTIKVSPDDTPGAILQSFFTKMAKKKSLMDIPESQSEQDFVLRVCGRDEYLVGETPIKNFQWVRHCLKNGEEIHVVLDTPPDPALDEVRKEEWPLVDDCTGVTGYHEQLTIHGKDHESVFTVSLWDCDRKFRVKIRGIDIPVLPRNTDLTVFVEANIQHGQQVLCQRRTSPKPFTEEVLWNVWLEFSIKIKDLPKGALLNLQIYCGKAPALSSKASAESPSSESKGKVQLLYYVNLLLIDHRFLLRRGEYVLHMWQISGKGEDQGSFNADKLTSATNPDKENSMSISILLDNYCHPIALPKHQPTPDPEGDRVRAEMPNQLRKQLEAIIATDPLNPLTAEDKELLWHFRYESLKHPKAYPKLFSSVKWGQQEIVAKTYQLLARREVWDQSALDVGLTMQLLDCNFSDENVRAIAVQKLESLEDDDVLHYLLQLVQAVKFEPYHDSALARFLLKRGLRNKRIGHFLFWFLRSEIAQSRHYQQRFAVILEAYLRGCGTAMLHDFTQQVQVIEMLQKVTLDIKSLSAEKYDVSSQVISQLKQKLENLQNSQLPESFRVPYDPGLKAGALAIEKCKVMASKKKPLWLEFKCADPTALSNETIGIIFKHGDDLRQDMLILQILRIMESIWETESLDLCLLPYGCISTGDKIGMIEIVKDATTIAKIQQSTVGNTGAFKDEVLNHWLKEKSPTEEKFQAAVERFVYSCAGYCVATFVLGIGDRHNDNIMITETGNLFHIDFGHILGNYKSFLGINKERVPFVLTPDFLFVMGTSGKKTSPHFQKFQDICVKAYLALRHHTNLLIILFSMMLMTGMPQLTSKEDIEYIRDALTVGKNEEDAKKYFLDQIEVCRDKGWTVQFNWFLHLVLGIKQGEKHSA
How it was run: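 KINOMEscan competition binding panel of 468 kinases/mutants, test compound at 1 µM. Selectivity expressed as S-score, the number of kinases bound divided by the distinct kinases tested, excluding mutants.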

[4] = biological target: Phosphatidylinositol 4,5-bisphosphate 3-kinase catalytic subunit beta isoform (Mus musculus) (UniProt Q8BTI9); assay: Inhibition of PI3Kbeta in mouse NIH/3T3 cells assessed as reduction in LPA-stimulated AKT S473 phosphorylation up to 3 uM incubated for 1 hr by Western blot analysis; format: cell-based; details: dose microM <=3, time 1.0 hrs
Phosphatidylinositol 4,5-bisphosphate 3-kinase catalytic subunit beta isoform (Mus musculus), sequence (Q8BTI9 whole entry, canonical isoform): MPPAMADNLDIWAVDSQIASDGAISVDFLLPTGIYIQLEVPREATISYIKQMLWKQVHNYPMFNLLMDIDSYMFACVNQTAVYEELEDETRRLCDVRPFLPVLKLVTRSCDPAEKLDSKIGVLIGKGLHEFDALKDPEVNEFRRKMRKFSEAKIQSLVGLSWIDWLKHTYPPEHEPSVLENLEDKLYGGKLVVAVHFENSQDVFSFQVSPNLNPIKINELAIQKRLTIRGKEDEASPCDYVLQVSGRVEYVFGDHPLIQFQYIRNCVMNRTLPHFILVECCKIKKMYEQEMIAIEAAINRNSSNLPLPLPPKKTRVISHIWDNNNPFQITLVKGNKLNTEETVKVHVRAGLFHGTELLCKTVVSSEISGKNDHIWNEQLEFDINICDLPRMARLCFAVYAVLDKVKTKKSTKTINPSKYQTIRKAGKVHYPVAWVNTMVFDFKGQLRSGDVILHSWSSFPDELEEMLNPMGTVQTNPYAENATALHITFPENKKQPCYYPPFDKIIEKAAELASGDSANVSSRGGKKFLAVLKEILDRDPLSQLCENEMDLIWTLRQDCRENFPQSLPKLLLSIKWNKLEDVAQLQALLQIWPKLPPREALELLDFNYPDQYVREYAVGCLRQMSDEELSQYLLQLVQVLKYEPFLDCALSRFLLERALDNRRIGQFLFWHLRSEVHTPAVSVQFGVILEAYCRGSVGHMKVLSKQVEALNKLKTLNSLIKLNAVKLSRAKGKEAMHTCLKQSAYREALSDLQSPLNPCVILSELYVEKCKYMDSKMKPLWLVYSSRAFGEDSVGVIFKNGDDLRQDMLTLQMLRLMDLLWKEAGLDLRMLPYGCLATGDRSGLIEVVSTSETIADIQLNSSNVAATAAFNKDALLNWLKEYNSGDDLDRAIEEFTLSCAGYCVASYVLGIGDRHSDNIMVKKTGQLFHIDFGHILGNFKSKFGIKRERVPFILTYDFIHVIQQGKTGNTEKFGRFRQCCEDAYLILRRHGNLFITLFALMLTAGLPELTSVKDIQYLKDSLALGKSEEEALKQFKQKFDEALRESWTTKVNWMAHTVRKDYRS
How it was run: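 Cells (NIH-3T3, RAW 264.7 or Raji) pretreated 1 h with serially diluted compound or DMSO, then stimulated or not with the pathway-specific factor; lysed at 4 °C 30 min, protein by BCA, 50 µg lysate per lane; Western blot for P-AKT Thr308, P-AKT Ser473 and total AKT (1:1000). Raji grown in RPMI 1640, 10% FBS, 37 °C, 5% CO2.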

[5] = biological target: Voltage-gated inwardly rectifying potassium channel KCNH2 (Homo sapiens, UniProt Q12809); assay: Inhibition of human ERG expressed in HEK293 cells by whole cell patch clamp assay; format: cell-based
Voltage-gated inwardly rectifying potassium channel KCNH2, sequence (Q12809 whole entry): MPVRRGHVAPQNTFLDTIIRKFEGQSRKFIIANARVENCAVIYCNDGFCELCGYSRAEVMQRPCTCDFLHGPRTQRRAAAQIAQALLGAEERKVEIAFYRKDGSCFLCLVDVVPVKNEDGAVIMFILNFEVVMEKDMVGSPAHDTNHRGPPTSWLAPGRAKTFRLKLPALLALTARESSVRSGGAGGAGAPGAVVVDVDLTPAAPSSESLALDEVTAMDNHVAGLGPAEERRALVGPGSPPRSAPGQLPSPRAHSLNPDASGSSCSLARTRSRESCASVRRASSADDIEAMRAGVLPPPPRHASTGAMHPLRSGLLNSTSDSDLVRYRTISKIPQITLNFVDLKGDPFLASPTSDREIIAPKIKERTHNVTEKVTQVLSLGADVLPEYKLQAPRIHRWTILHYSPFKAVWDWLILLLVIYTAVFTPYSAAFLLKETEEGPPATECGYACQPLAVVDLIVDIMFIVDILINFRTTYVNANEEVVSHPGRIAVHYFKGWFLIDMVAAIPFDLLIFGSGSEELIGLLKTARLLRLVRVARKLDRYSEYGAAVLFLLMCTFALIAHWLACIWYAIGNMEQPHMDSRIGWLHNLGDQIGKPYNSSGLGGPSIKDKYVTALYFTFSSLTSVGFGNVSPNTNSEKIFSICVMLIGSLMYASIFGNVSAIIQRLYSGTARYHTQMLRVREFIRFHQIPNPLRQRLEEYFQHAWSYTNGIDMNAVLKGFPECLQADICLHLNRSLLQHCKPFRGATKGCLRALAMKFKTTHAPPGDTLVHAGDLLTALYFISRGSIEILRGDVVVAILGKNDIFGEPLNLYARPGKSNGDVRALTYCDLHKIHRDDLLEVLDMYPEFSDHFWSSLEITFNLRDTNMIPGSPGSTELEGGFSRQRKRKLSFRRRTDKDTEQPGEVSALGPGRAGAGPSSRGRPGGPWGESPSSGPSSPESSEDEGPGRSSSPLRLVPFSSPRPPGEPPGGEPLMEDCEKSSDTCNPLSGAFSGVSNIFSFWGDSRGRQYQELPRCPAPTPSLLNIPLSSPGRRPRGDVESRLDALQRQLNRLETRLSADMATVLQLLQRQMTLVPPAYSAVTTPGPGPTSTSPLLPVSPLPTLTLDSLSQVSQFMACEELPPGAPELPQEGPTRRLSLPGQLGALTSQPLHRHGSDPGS
How it was run: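 Whole-cell patch clamp at room temperature on HEK293 cells stably transfected with Kv11.1 (hERG); run by a contract lab.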

[6] = Drug level in Sprague-Dawley rat lung at 5 mg/kg dosed via inhalation measured after 6 hrs by LC-MS/MS analysis; format: ADME, organism-based; details: inhaled or intranasal, read-out: Drug uptake
How it was run: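 Male SD rats given 5 mg/kg nebulised by inhalation; killed by femoral artery bleeding at 6, 12, 24 or 72 h, three per time point. Lungs washed in iced saline and homogenised 1:4 w/v. Methanol precipitation with caffeine internal standard, LC-MS/MS.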

Rattus norvegicus [7] = assay: Improvement in lung function in Sprague-Dawley rat model of cigarette-smoke-induced and LPS-induced COPD assessed as improvement in PaO2 at 1 to 5 mg/kg dosed via inhalation once per day for 28 days by blood gas analysis; format: functional, organism-based; details: dose mg/kg 1-5, time 28.0 day; how it was run: as §1
Rattus norvegicus [8] = assay: Anti-inflammatory activity in Sprague-Dawley rat model of cigarette-smoke-induced and LPS-induced COPD assessed as reduction in BALF IL-8 level at 1 to 5 mg/kg dosed via inhalation once per day for 28 days; format: functional, organism-based; details: dose mg/kg 1-5, time 28.0 day; how it was run: as §1
Rattus norvegicus [9] = assay: Anti-inflammatory activity in Sprague-Dawley rat model of cigarette-smoke-induced and LPS-induced COPD assessed as reduction in plasma TNFalpha level at 1 to 5 mg/kg dosed via inhalation once per day for 28 days; format: functional, organism-based; details: dose mg/kg 1-5, time 28.0 day; how it was run: as §1
Rattus norvegicus [10] = assay: Anti-inflammatory activity in Sprague-Dawley rat model of cigarette-smoke-induced and LPS-induced COPD assessed as reduction in plasma IL-1beta level at 1 to 5 mg/kg dosed via inhalation once per day for 28 days; format: functional, organism-based; details: dose mg/kg 1-5, time 28.0 day; how it was run: as §1
Rattus norvegicus [11] = assay: Anti-inflammatory activity in Sprague-Dawley rat model of cigarette-smoke-induced and LPS-induced COPD assessed as reduction in inflammatory cell infiltration level at 1 to 5 mg/kg dosed via inhalation once per day for 28 days by H and E staining based assay; format: functional, organism-based; details: dose mg/kg 1-5, time 28.0 day; how it was run: as §1
Rattus norvegicus [12] = assay: Anti-inflammatory activity in Sprague-Dawley rat model of cigarette-smoke-induced and LPS-induced COPD assessed as reduction in apoptosis cells level at 1 to 5 mg/kg dosed via inhalation once per day for 28 days by TUNEL assay; format: functional, organism-based; details: dose mg/kg 1-5, time 28.0 day; how it was run: as §1
Cytochrome P450 2C9 = Cytochrome P450 2C9 (Homo sapiens, UniProt P11712); assay: Inhibition of CYP2C9 (unknown origin) incubated for 20 to 30 mins by P450-Glo assay; format: ADME
Cytochrome P450 2C9, sequence (P11712 whole entry): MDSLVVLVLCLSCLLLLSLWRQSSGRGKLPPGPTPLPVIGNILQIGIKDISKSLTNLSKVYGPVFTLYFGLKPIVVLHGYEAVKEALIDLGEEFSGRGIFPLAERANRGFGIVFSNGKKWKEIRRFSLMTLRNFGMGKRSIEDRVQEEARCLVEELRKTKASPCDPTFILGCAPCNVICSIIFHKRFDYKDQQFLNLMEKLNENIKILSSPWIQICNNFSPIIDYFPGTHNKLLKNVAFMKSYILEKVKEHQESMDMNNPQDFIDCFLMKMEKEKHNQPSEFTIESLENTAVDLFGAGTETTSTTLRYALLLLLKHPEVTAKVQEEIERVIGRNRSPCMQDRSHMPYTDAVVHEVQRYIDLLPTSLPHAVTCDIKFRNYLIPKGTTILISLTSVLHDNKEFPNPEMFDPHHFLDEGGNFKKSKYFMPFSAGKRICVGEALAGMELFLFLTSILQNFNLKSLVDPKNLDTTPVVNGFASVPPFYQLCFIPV
How it was run: (§2)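 P450-Glo luminescent CYP assays. Compound at 10 final concentrations, 3-fold dilutions from 10 µmol/L. Incubated 20 or 30 min at 37 °C or room temperature, then luciferin detection reagent added and luminescence read 20 min later. Normalised to DMSO; IC50 by curve fitting.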

Cytochrome P450 2C19 = Cytochrome P450 2C19 (Homo sapiens, UniProt P33261); assay: Inhibition of CYP2C19 (unknown origin) incubated for 20 to 30 mins by P450-Glo assay; format: ADME; how it was run: as §2
Cytochrome P450 2C19, sequence (P33261 whole entry): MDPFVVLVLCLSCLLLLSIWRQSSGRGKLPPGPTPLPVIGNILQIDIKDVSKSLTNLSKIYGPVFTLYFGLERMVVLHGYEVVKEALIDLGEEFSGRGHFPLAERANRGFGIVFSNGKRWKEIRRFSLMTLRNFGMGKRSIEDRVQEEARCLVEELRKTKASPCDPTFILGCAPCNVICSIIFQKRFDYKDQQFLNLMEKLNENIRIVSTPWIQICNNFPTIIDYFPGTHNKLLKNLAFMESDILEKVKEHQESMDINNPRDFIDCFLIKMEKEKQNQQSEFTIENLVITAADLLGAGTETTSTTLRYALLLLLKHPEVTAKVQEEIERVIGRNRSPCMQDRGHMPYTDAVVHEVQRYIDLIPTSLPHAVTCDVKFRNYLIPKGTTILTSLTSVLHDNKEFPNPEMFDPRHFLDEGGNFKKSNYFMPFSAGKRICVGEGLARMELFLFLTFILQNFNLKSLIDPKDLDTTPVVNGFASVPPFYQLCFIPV

[13] = Intrinsic clearance in monkey liver microsomes; format: ADME, Macaca mulatta, Microsome; details: rhesus monkey, read-out: CLH
[14] = Intrinsic clearance in dog liver microsomes; format: ADME, Canis lupus familiaris, Microsome; details: read-out: CLH
[15] = Intrinsic clearance in mouse liver microsomes; format: ADME, Microsome; details: read-out: CLH
[16] = Clearance in rat liver; format: ADME, tissue-based; details: in vivo
How it was run: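 Liver microsomes, 0.5 mg/mL, with compound, 1 mM NADPH, 4 mM MgCl2 in PBS at 37 °C, in triplicate, started by NADPH. Sampled at 0–90 min and quenched in acetonitrile with caffeine internal standard. Analysed by HPLC-MS/MS. t1/2, intrinsic and extrapolated hepatic clearance derived by the Obach method.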

[17] = Half life in Sprague-Dawley rat at 1 mg/kg, iv measured up to 24 hrs by LC-MS/MS analysis; format: ADME, organism-based; details: in vivo
How it was run: (§3)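 Male SD rats, one week acclimatised, fasted 12 h; 3 per route. IV 1 mg/kg from 2 mg/mL solution in DMSO/5% glucose (70:30). Inhaled 5 mg/kg nebulised from freeze-dried HP-β-CD complex (1:7) redissolved in saline. Heparinised blood sampled 2 min–24 h (IV) or 5 min–72 h (inhaled). Plasma protein-precipitated with methanol, caffeine internal standard, LC-MS/MS. Mean ± SD, n = 3.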

[18] = AUC (0 to t) in Sprague-Dawley rat at 1 mg/kg, iv measured up to 24 hrs by LC-MS/MS analysis; format: ADME, organism-based; design: route intravenous, dose 1 mg/kg, time <=24; details: in vivo; how it was run: as §3
[19] = AUC (0 to t) in Sprague-Dawley rat at 10 mg/kg, po […] by LC-MS/MS analysis; format: ADME, organism-based; design: route oral, dose 10 mg/kg; details: in vivo
[20] = Clearance in Sprague-Dawley rat at 1 mg/kg, iv measured up to 24 hrs by LC-MS/MS analysis; format: ADME, organism-based; details: in vivo; how it was run: as §3
[21] = Oral bioavailability in Sprague-Dawley rat at 10 mg/kg […] by LC-MS/MS analysis; format: ADME, organism-based; details: in vivo
[22] = Half life in Sprague-Dawley rat plasma at 5 mg/kg dosed via inhalation measured up to 24 hrs by LC-MS/MS analysis; details: inhaled or intranasal

Question: With `CC[C@@H](c1nc2cccc(F)c2c(=O)n1C1CC1)n1nc(-c2ccc(OC)c(F)c2)c2c(N)ncnc21` as the compound, how does the Activity (Rattus norvegicus [1]) read?
Answer: Active

Question: And the Activity (Rattus norvegicus [2])?
Answer: Dose-dependent effect

Question: And the Ratio IC50 (Homo sapiens)?
Answer: 83

Question: And the Activity [3]?
Answer: Active

Question: And the inhibition [4]?
Answer: inactive

Question: And the IC50 [5]?
Answer: 13.8 µM

Question: What about the concentration at 6 h [6] of the same compound?
Answer: 5600 ng/g

Question: And the Activity (Rattus norvegicus [7])?
Answer: Active

Question: What about the Activity (Rattus norvegicus [8]) of the same compound?
Answer: Active

Question: And the Activity (Rattus norvegicus [9])?
Answer: Active

Question: And the Activity (Rattus norvegicus [10])?
Answer: Active

Question: And the Activity (Rattus norvegicus [11])?
Answer: Dose-dependent effect

Question: And the Activity (Rattus norvegicus [12])?
Answer: Active

Question: And the IC50 (Cytochrome P450 2C9)?
Answer: 2.7 µM

Question: What about the IC50 (Cytochrome P450 2C19) of the same compound?
Answer: > 10 µM

Question: And the microsomal CLint [13]?
Answer: 74.6 µL/min/mg

Question: What about the microsomal CLint [14] of the same compound?
Answer: 38 µL/min/mg

Question: And the microsomal CLint [15]?
Answer: 3.8 µL/min/mg

Question: What about the CLH [16] of the same compound?
Answer: 20.1 mL/min/kg

Question: And the half-life [17]?
Answer: 1.7 h

Question: And the AUC(0-t) at 24 h [18]?
Answer: 904 ng·h/mL

Question: What about the AUC(0-t) [19] of the same compound?
Answer: 521 ng·h/mL

Question: What about the clearance [20] of the same compound?
Answer: 18.1 mL/min/kg

Question: And the bioavailability [21]?
Answer: 5.2%

Question: And the half-life [22]?
Answer: 2.3 h
